# UCH37 DUB inh – human UCH37 deubiquitinating enzyme inhibition. Q9Y5K5. AID 588478. inhibition, % (no concentration beside the values). purified proteasome/UCH37, Ub-AMC cleavage fluorescence. 330,000 tested, 0.33% active;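 active = mean inhibition over replicate wells above about 20%, limit read from the data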;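 also: 0% = compound-free wells with enzyme and 100% = wells lacking proteasome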
# Target sequence (Q9Y5K5 whole entry, looked up): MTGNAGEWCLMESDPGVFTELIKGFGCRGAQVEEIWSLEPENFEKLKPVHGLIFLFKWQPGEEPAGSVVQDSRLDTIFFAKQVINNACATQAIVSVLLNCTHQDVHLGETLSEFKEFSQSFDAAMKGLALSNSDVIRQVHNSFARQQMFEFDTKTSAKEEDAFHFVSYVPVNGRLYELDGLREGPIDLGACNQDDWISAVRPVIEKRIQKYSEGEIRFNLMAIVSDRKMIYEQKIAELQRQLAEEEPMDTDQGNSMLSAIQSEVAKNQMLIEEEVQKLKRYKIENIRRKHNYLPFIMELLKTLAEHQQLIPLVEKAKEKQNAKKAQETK
#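 Material: Human UCH37 enzyme supplied as purified proteasome complex | Schedule: 30 min preincubation with enzyme, 25 min cleavage at room temperature | Detection: AMC fluorescence 355/460 nm | Measure: % inhibition of Ub-AMC cleavage fluorescence | Controls: Wells without proteasome as full block, compound-free enzyme plus substrate as uninhibited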
# XBP1 UPR activ – adaptive UPR (XBP1) activation; CHO-XBP1 luciferase reporter, IRE1-XBP1 UPR activation, luminescence; percent of tunicamycin response, DMSO as zero; activation, % at 20 µM; 330,000 tested, 0.33% active; AID 463104;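 active = versus positive control, 20 µM dose yields 30% or more activation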;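 also: 100% = tunicamycin at 10 µg/mL and 0% = DMSO only wells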
#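 Material: CHO cell line with stable XBP1 luciferase reporter; buffer or medium: F12 medium containing 10% fetal bovine serum; compound: single point, 20 µM final compound, 1% DMSO; incubation: 6 h treatment, 37 °C; measured by: glow luminescence from Steady-Glo reagent; evaluation: activation, % of tunicamycin; control set: tunicamycin high, DMSO low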
# UPR CHOP act – apoptotic UPR (CHOP) activation; activation, % at 10 µM; CHO-CHOP luciferase reporter, luminescence; percent of tunicamycin response over DMSO baseline; 330,000 tested, 0.34% active;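 active = at 10 µM dose, activation of 40% or more, normalized to positive control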;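 also: 100% = tunicamycin at 10 µg/mL and 0% = DMSO alone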
#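 assay system = CHO CHOP reporter cells | amount = 500 CHO-CHOP cells per well | buffer or medium = F12 with 10% FBS | incubation = 16-18 h cell attachment, then 6 h compound exposure, 37 °C | detection = luminescence read with Steady-Glo | read-out = percent activation relative to tunicamycin control | controls = tunicamycin high control, DMSO low control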
# Fh CTSL1 inh – cathepsin L1 inhibition, PFM18AAP counter-screen. inhibition, % at 5.96 µM. 300,000 tested, 0.49% active. recombinant F. hepatica cathepsin L1, Z-Leu-Arg-MCA fluorescence. AID 1906;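 active = inhibition above the mean of all tested compounds plus 3 SD, set per screening campaign, cut at about 17% in these data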;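 also: 0% = plate median of test compound wells and 100% = 1 µM Z-Phe-Ala-diazomethylketone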
# CHOP inhibitor – CHOP inhibition in unfolded protein response; CHO-K1 CHOP-promoter luciferase, tunicamycin-induced, 15-18 h; inhibition, % at 10 µM; 220,000 tested, 3.8% active; AID 2732;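 active = compounds that reduced the stress-induced luciferase reporter signal by more than about 70% of percent inhibition, limit read from the data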;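 also: 0% = tunicamycin plus vehicle and 100% = wells without tunicamycin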
# The depositor's hits bear a star; · = not tested or not shown. Shown is part of a subset that was picked to be rich in hits.
SMILES,UCH37 DUB inh,XBP1 UPR activ,UPR CHOP act,Fh CTSL1 inh,CHOP inhibitor
O=C(NN=Cc1ccncc1)c1cccc(S(=O)(=O)N2CCCC2)c1,5.0,·,·,·,·
N=c1sccn1CC(=O)Nc1cccc2ccccc12,20.3*,0.0,-0.9,1.7,20.2
COc1ccc(C=NN(CCC(=O)NC(C)(C)C)C2=NS(=O)(=O)c3ccccc32)cc1,-17.3,·,·,·,·
CCNC(=O)COc1cccc(C(=O)NCc2ccccc2)c1,6.2,-3.8,-0.9,0.6,1.5
Cc1ccc(-c2nc(C=Nc3ccc(O)cc3)c(O)o2)cc1,5.2,·,·,·,-18.5
Cc1ccc(-n2ccnc(SCC(=O)NC3CCCCC3)c2=O)cc1F,-24.0,-0.3,-1.9,25.3*,·
COc1cc(C=NNc2nnc3c(n2)[nH]c2ccccc23)ccc1O,6.6,·,·,·,·
CCOC(=O)NC(NCc1ccccc1)(C(F)(F)F)C(F)(F)F,3.3,-1.4,1.4,0.7,2.9
COc1ccc(OCc2cc(C(=O)NC3CCOCC3)no2)c2ccccc12,24.3*,2.6,1.5,1.6,·
Cc1nn(CC2CC2)c(=O)n1-c1ccc(Cl)cc1,5.6,-0.8,-0.4,-2.3,7.7
NC(=O)c1ccsc1NC(=O)COC(=O)Cc1cccc2ccccc12,1.8,-1.4,0.0,1.5,84.6*
COC(=O)c1ccc(N2CCN(S(=O)(=O)c3ccc(C)cc3)CC2)c([N+](=O)[O-])c1,1.2,0.9,6.2,2.1,75.4*
CCCN(CCC)Cc1c(C(=O)NN=Cc2ccc(C)o2)nnn1-c1nonc1N,-15.9,·,·,·,·
COc1ccc(C)cc1NC(=O)C(OC(=O)CNC(=O)c1ccc(Br)cc1)c1ccccc1 (stereo unspecified),2.2,-2.5,-0.3,17.6*,10.8
CCOCCCN1CN(Cc2ccco2)CNC1=S,-1.0,-3.2,0.5,-4.2,12.0
N#C/C(=C/c1ccc(N2CCOCC2)o1)c1ccc(Br)cc1,0.9,0.6,4.3,15.4,25.8
CCOc1ccc(CNc2ccc(CNc3ncn[nH]3)cc2)cc1,0.3,0.2,2.7,-4.0,5.5
c1ccc(OCCCc2nc(-c3ccncc3)no2)cc1,1.1,2.2,-0.7,-3.5,89.6*
CCc1cc2c(N3CCN(c4ccccc4)CC3)ncnc2s1,0.1,2.7,-1.3,-2.2,77.0*
Cc1ccccc1Cn1c(=N)n(CC(O)c2ccco2)c2ccccc21 (stereo unspecified),-2.0,0.6,-3.1,-5.1,60.1
O=C(O)c1ccc2c(c1)C(=O)/C(=C/c1ccccc1)C2=O,22.0*,-0.5,-0.7,-2.4,-14.7
Cc1occc1C(=O)NN=Cc1ccc2c(c1)OCO2,4.5,·,·,·,·
Cc1nn(-c2ccccn2)c2nc(-c3cccs3)cc(C(=O)NCc3ccco3)c12,-122.9,-0.9,2.2,3.7,-29.9
Cc1ccc(C(=O)Nc2ccccc2C(=O)NCc2ccccc2)cc1,-28.3,0.6,1.2,5.8,80.2*
O=C(CNC(=O)c1ccccc1F)NN=Cc1cc(Br)ccc1OCc1ccccc1,6.1,·,·,·,·
SMILES,UCH37 DUB inh,XBP1 UPR activ,UPR CHOP act,Fh CTSL1 inh,CHOP inhibitor
CC(C)C[C@H](NC(=O)OC(C)(C)C)c1nnc(SCc2ccccc2)o1,1.8,-0.5,-0.4,22.6*,52.5
O=C1CCCCC1C(Nc1ccc(Cl)cc1)c1ccccc1 (stereo unspecified),7.8,0.5,0.6,1.8,93.6*
Cc1nn(C(C)(C)C)c(OC(=O)c2cccs2)c1Sc1ccccc1,2.6,1.4,0.2,-0.2,80.8*
Cc1cc(OCc2nc(-c3cccnc3)no2)c(C)cc1Br,-0.3,5.3,2.7,3.0,86.2*
CCC(=O)Oc1oc(-c2ccccc2)nc1C=Nc1ccccc1OC,1.2,0.5,4.2,24.8*,93.1*
Cc1ccccc1C(=O)O/N=C(\N)c1ccccc1,-1.4,-11.1,-9.0,-1.7,·
CC(C)C1C(=NO)CC(c2ccccc2)NC1c1ccccc1 (stereo unspecified),5.7,·,·,·,·
CC1CCC(NC(=O)C2CCN(S(=O)(=O)c3ccc4nc5c(c(C(=O)O)c4c3)CC(C)CC5)CC2)CC1 (stereo unspecified),-1.6,-3.5,-1.2,19.1*,30.3
Nc1ccc(N=Nc2ccccc2)c2cccnc12,6.3,14.7,4.5,7.6,·
Cc1cccc(-c2noc(CCC(=O)NCc3ccccc3)n2)c1,1.8,-0.3,-3.1,-4.1,8.0
COc1cc(C=NNC(N)=S)ccc1OCC(=O)Nc1ccc(C)cc1,-0.4,·,·,·,·
